Source: ChEMBL document CHEMBL1124579, “7-Heteroaryl-1,2,3,5-tetrahydroimidazo[2,1-b]quinazolin -2(1H)-one derivatives with cardiac stimulant activity” (J Med Chem, 1989)

What was measured:
Canis familiaris [1] = test: Percent increase in dP/dtmax (positive inotropic activity) in anesthetized dog after administration of 50 ug/kg Intravenously; format: functional, Canis lupus familiaris
How it was run: (§1)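 Anesthetized dog with a catheter-tip transducer passed into the left ventricle via the carotid artery. LV pressure is differentiated to give dP/dtmax, the contractility index. There is 0.75 h equilibration after surgery. The compound is given iv in 0.9% saline (4 mL), 0.5 h after the standard agent (50 μg/kg). The cycle is repeated once control levels return, at least 0.5 h apart. The result is the % increase in dP/dtmax.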

Canis familiaris [2] = test: Relative inotropic response (50 umg/kg Intravenously) to that of 4-[4-[2-(1,1-dioxo-2-isothiazolidinyl)ethyl]-1-piperidinyl]-6,7-dimethoxyquinazoline […], in dog; format: functional, Canis lupus familiaris
How it was run: (§2)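 Anesthetized dog with a left-ventricular catheter introduced via the carotid artery; dP/dtmax is derived from LV pressure. The standard quinazoline (50 μg/kg iv) is given first, then the test compound iv in saline 0.5 h later, in the same dog. Relative potency = (% increase in dP/dtmax to drug ÷ % increase to standard) × (dose standard ÷ dose drug).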

Canis familiaris [3] = test: Percent increase in dP/dtmax (positive inotropic activity) in anesthetized dog after administration of 250 ug/kg Intravenously; format: functional, Canis lupus familiaris; how it was run: as §1
Canis familiaris [4] = test: Cardiac contractility (decrease in the QA interval) in conscious dog 1 hour after oral administration (dose 1 mg/kg); format: functional, Canis lupus familiaris
How it was run: (§3)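 Conscious dogs; the test substance is given by gavage as a solution. The QA interval is the time from the ECG R wave to the upstroke of the arterial pressure pulse, measured by computer. It is recorded every 0.16 h from 0.5 h before dosing to 4 h after. Each point is the mean of six consecutive sets, each averaged over 8 s. The result is the change from the mean predose value.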

Canis familiaris [5] = test: Relative inotropic response (10 ug/kg Intravenously) to that of 4-[4-[2-(1,1-dioxo-2-isothiazolidinyl)ethyl]-1-piperidinyl]-6,7-dimethoxyquinazoline (5- ug/kg), in dog; format: functional, Canis lupus familiaris; how it was run: as §2
Canis familiaris [6] = test: Cardiac contractility (decrease in the QA interval) in conscious dog, 3 hours after oral administration (dose 1 mg/kg); format: functional, Canis lupus familiaris; how it was run: as §3
Canis familiaris [7] = test: Percent increase in dP/dtmax (positive inotropic activity) in anesthetized dog after administration of 10 micro mg/kg Intravenously; format: functional, Canis lupus familiaris; how it was run: as §1
Canis familiaris [8] = test: Relative inotropic response (50 micro mg/kg Intravenously) to that of 4-[4-[2-(1,1-dioxo-2-isothiazolidinyl)ethyl]-1-piperidinyl]-6,7-dimethoxyquinazoline (5- ug/kg), in dog; format: functional, Canis lupus familiaris; how it was run: as §2
Canis familiaris [9] = test: Percent increase in dP/dtmax (positive inotropic activity) in anesthetized dog after administration of 20 ug/kg Intravenously; format: functional, Canis lupus familiaris; how it was run: as §1
Canis familiaris [10] = test: Relative inotropic response (20 micro mg/kg Intravenously) to that of 4-[4-[2-(1,1-dioxo-2-isothiazolidinyl)ethyl]-1-piperidinyl]-6,7-dimethoxyquinazoline (5- ug/kg), in dog; format: functional, Canis lupus familiaris; how it was run: as §2
Canis familiaris [11] = test: Cardiac contractility (decrease in the QA interval) in conscious dog 1 hour after oral administration (dose 0.125 mg/kg); format: functional, Canis lupus familiaris; how it was run: as §3
Canis familiaris [12] = test: Cardiac contractility (decrease in the QA interval) in conscious dog, 3 hours after oral administration (dose 0.125 mg/kg); format: functional, Canis lupus familiaris; how it was run: as §3
Canis familiaris [13] = test: Relative inotropic response (50 ug/kg Intravenously) to that of 4-[4-[2-(1,1-dioxo-2-isothiazolidinyl)ethyl]-1-piperidinyl]-6,7-dimethoxyquinazoline […], in dog; format: functional, Canis lupus familiaris; how it was run: as §2
Canis familiaris [14] = test: Percent increase in dP/dtmax (positive inotropic activity) in anesthetized dog after administration of 2 micro mg/kg Intravenously; format: functional, Canis lupus familiaris; how it was run: as §1
Canis familiaris [15] = test: Relative inotropic response (2 ug/kg Intravenously) to that of 4-[4-[2-(1,1-dioxo-2-isothiazolidinyl)ethyl]-1-piperidinyl]-6,7-dimethoxyquinazoline (5- ug/kg), in dog; format: functional, Canis lupus familiaris; how it was run: as §2
Canis familiaris [16] = test: Percent increase in dP/dtmax of positive inotropic activity in conscious dog after administration of 100 ug/kg orally
Canis familiaris [17] = test: Cardiac contractility (decrease in the QA interval) in conscious dog 1 hour after oral administration (dose 0.1 mg/kg); format: functional, Canis lupus familiaris; how it was run: as §3
Canis familiaris [18] = test: Cardiac contractility (decrease in the QA interval) in conscious dog, 3 hours after oral administration (dose 0.1 mg/kg); format: functional, Canis lupus familiaris; how it was run: as §3
Canis familiaris [19] = test: Percent increase in dP/dtmax of positive inotropic activity in conscious dog after administration of 25 ug/kg orally
Canis familiaris [20] = test: Relative inotropic response (250 ug/kg Intravenously) to that of 4-[4-[2-(1,1-dioxo-2-isothiazolidinyl)ethyl]-1-piperidinyl]-6,7-dimethoxyquinazoline (5- ug/kg), in dog; format: functional, Canis lupus familiaris; how it was run: as §2
[21] = Dissociation constant was determined; format: physicochemical
Canis familiaris [22] = test: Relative inotropic response (25 ug/kg Intravenously) to that of 4-[4-[2-(1,1-dioxo-2-isothiazolidinyl)ethyl]-1-piperidinyl]-6,7-dimethoxyquinazoline ([…]), in dog; format: functional, Canis lupus familiaris; how it was run: as §2
Canis familiaris [23] = test: Percent increase in dP/dtmax (positive inotropic activity) in anesthetized dog after administration of 25 ug/kg Intravenously; format: functional, Canis lupus familiaris; how it was run: as §1
Canis familiaris [24] = test: Cardiac contractility (decrease in the QA interval) in conscious dog, 3 hours after oral administration (dose 0.25 mg/kg); format: functional, Canis lupus familiaris; how it was run: as §3
Canis familiaris [25] = test: Cardiac contractility (decrease in the QA interval) in conscious dog 1 hour after oral administration (dose 0.25 mg/kg); format: functional, Canis lupus familiaris; how it was run: as §3

Q: With `CC1CC(O)=NN=C1c1ccc(-n2ccnc2)cc1.Cl` (configuration not stated) as the compound, how does the “Increase in dP/dtmax” value (Canis familiaris [1]) read?
A: Its value is 100%.

Q: What about the Relative potency (Canis familiaris [2]) of the same compound?
A: Its Relative potency is 1.6.

Q: With `Cc1cn(-c2cc(C)c3c(c2)CN2C(=N3)NC(=O)C2(C)C)c(C)n1` as the compound, how does the “Increase in dP/dtmax” value (Canis familiaris [3]) read?
A: The value was 20%.

Q: What does the source list for `Cc1cn(-c2cc(C)c3c(c2)CN2C(=N3)NC(=O)C2C)c(C)n1` (configuration not stated)?
A: Decrease in the QA interval (Canis familiaris [4]): 9 ms; Relative inotropic potency (Canis familiaris [5]): 0.9; Decrease in the QA interval (Canis familiaris [6]): 15 ms; Increase in dP/dtmax (Canis familiaris [7]): 12%

Q: With `O=C1CN2Cc3cc(-n4cncn4)ccc3N=C2N1` as the compound, how does the Relative inotropic potency (Canis familiaris [8]) read?
A: Its Relative inotropic potency is 1.7.

Q: And the “Increase in dP/dtmax” value (Canis familiaris [1])?
A: Its value is 63%.

Q: Which “Increase in dP/dtmax” value (Canis familiaris [9]) does the source give for `Cc1cn(-c2ccc3c(c2)CN2CC(=O)NC2=N3)c(C)n1` here?
A: Its value is 30%.

Q: And the “Decrease in the QA interval” value (Canis familiaris [4])?
A: Its value is 6 ms.

Q: And the Relative inotropic potency (Canis familiaris [10])?
A: The Relative inotropic potency was 1.9.

Q: What about the “Decrease in the QA interval” value (Canis familiaris [6]) of the same compound?
A: The value was 10 ms.

Q: For `Cc1cc(-n2cncn2)cc2c1NC1=NC(=O)CN1C2`, which “Decrease in the QA interval” value (Canis familiaris [11]) is on record?
A: Its value is 8 ms.

Q: And the Relative inotropic potency (Canis familiaris [8])?
A: Its Relative inotropic potency is 3.2.

Q: And the “Increase in dP/dtmax” value (Canis familiaris [1])?
A: The value was 76%.

Q: What about the “Decrease in the QA interval” value (Canis familiaris [12]) of the same compound?
A: The value was 12 ms.

Q: For `Cc1ccc(-c2ccc3c(c2)C(C)N2CC(=O)N=C2N3)c(C)n1` (configuration not stated), which “Decrease in the QA interval” value (Canis familiaris [11]) is on record?
A: The value was 13 ms.

Q: What about the Relative inotropic potency (Canis familiaris [8]) of the same compound?
A: The Relative inotropic potency was 1.6.

Q: What about the “Increase in dP/dtmax” value (Canis familiaris [1]) of the same compound?
A: The value was 50%.

Q: What about the “Decrease in the QA interval” value (Canis familiaris [12]) of the same compound?
A: Its value is 9 ms.

Q: For `Cc1ccc(-c2ccc3c(c2)CN2CC(=O)NC2=N3)c(C)n1`, which Relative potency (Canis familiaris [13]) is on record?
A: Its Relative potency is 1.3.

Q: What about the “Increase in dP/dtmax” value (Canis familiaris [1]) of the same compound?
A: The value was 29%.

Q: What about the “Decrease in the QA interval” value (Canis familiaris [4]) of the same compound?
A: Its value is 14 ms.

Q: What about the “Decrease in the QA interval” value (Canis familiaris [6]) of the same compound?
A: Its value is 15 ms.

Q: Which results are given for `Cc1cc(-n2cnnc2)cc2c1NC1=NC(=O)CN1C2`?
A: Relative potency (Canis familiaris [13]): 0.5; Increase in dP/dtmax (Canis familiaris [1]): 24%

Q: With `Cc1ccc(-c2cc(C)c3c(c2)CN2CC(=O)NC2=N3)c(C)n1` as the compound, how does the “Decrease in the QA interval” value (Canis familiaris [11]) read?
A: The value was 15 ms.

Q: And the Relative inotropic potency (Canis familiaris [5])?
A: Its Relative inotropic potency is 2.7.

Q: And the “Decrease in the QA interval” value (Canis familiaris [12])?
A: Its value is 15 ms.

Q: And the “Increase in dP/dtmax” value (Canis familiaris [7])?
A: Its value is 30%.

Q: Which “Increase in dP/dtmax” value (Canis familiaris [14]) does the source give for `Cc1cn(-c2cc(C)c3c(c2)CN2CC(=O)NC2=N3)c(C)n1` here?
A: Its value is 23%.

Q: And the Relative inotropic potency (Canis familiaris [15])?
A: Its Relative inotropic potency is 7.8.

Q: And the “Increase in dP/dtmax” value (Canis familiaris [16])?
A: Its value is 50%.

Q: And the “Decrease in the QA interval” value (Canis familiaris [17])?
A: The value was 5 ms.

Q: What about the “Decrease in the QA interval” value (Canis familiaris [18]) of the same compound?
A: The value was 15 ms.

Q: What about the “Increase in dP/dtmax” value (Canis familiaris [19]) of the same compound?
A: Its value is 20%.

Q: Which results are given for `O=C1CN2Cc3ccccc3N=C2N1`?
A: Relative inotropic potency (Canis familiaris [20]): 0.1; pKa [21]: 10.9; Increase in dP/dtmax (Canis familiaris [3]): 24%

Q: With `Cc1[nH]c(=O)c(C#N)cc1-c1ccncc1` [MILRINONE] as the compound, how does the Relative potency (Canis familiaris [22]) read?
A: The Relative potency was 1.6.

Q: And the “Increase in dP/dtmax” value (Canis familiaris [23])?
A: Its value is 46%.

Q: What about the “Decrease in the QA interval” value (Canis familiaris [24]) of the same compound?
A: The value was 7 ms.

Q: What about the “Decrease in the QA interval” value (Canis familiaris [25]) of the same compound?
A: Its value is 13 ms.

Q: For `Cc1cn(-c2cc(C)c3[nH]c(=O)ccc3c2)c(C)n1` [NANTERINONE], which pKa [21] is on record?
A: The pKa was 11.2.

Q: For `C[C@@H]1C(=O)NC2=Nc3cccc(Cl)c3CN21` [QUAZINONE], which Relative inotropic potency (Canis familiaris [20]) is on record?
A: Its Relative inotropic potency is 0.3.

Q: And the “Increase in dP/dtmax” value (Canis familiaris [3])?
A: Its value is 66%.
